Tested on: MS2 coat protein
Assay: apparent Kd, MS2 coat protein; higher = weaker binding; RNA-MaP array
Outline: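 RNA designs were transcribed from sequenced DNA templates on an Illumina sequencing chip and then incubated at room temperature with fluorescently labeled MS2 coat protein at 1.5 nM to 3 μM, with or without input ligand, in Tris-HCl pH 7.5 buffer containing KCl, MgCl2, BSA, DTT, tRNA and Tween20. Incubation lasted 0.8–1.5 h at the lowest protein concentrations and 10–20 min at the highest. Apparent Kd is the median of binding-curve fits made for each cluster. Designs measured on fewer than 10 clusters were excluded.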

[1] = designed as: OFF switch for tryptophan, no ligand
[2] = ligand present: tryptophan, designed as: OFF switch for tryptophan
[3] = designed as: ON switch for flavin mononucleotide, no ligand
[4] = ligand present: flavin mononucleotide, designed as: ON switch for flavin mononucleotide
[5] = designed as: OFF switch for flavin mononucleotide, no ligand
[6] = ligand present: flavin mononucleotide, designed as: OFF switch for flavin mononucleotide
[7] = designed as: ON switch for theophylline, no ligand
[8] = ligand present: theophylline, designed as: ON switch for theophylline
[9] = designed as: ON switch for tryptophan, no ligand
[10] = ligand present: tryptophan, designed as: ON switch for tryptophan

Row | Sequence | apparent Kd [5] | apparent Kd [6] | further results
1 | GCGAACGGACCGUUGCCUUCCUGUGUGCGGCGAGGACCGGUACGGCCGCCACUCGACUGCGUACAUGAGGAUCACCCAUGUUAGA | – | – | apparent Kd [1]: 26.5 nM; apparent Kd [2]: 66.3 nM
2 | GCUGAUCAACCCUAGGAUAUCACCCAUACCACAUGAGGAUCACCCAUGUCGGGUUGCUAUGUGGCUGAGAAGGAGGUGCACUAUAC | – | – | apparent Kd [3]: 23 nM; apparent Kd [4]: 8.76 nM
3 | GCUUUAUUCUAGAAGGCUUAUCAUGCAUAAUGUCUAGAAGUUCAGACAUGAGGAUCACCCAUGUAAGAGGAUAUAGCGUAAAGU | 26.9 nM | 31.3 nM | –
4 | GCUUUGCUGUGGUCCCUGAUACAUGAGGAUCACCCAUGUGAGAAGGAUAUUCAGAAUGGUCUCCCGAAGAAGGUCUGCACCUGG | 15.4 nM | 11.3 nM | –
5 | GGACAACAUGAGGAUCACCCAUGUCCUGAUACCAGUCAGCGCAGUGACCCUUGGCAGCAGACGGAUACGAAAUAACUGAGAGAUA | – | – | apparent Kd [7]: 40.6 nM; apparent Kd [8]: 42.1 nM
6 | GGACAUUGUCCUAUUCACAUGAGGAUCACCCAUGUCACAACUAGAAGGGAGCGAUAACAAUUUCCUCAGGAUAUAGUUCGCGGC | – | – | apparent Kd [3]: 28.2 nM; apparent Kd [4]: 24.7 nM
7 | GGGAUACAUGAGGAUCACCCAUGUCAGGAUAUCUUUUACCGGCACGACAAUCAUAUGAAGAGAAGGGACUAUAU | 35 nM | 31.9 nM | –
8 | GGGCGCCGAGGAUAUCACAGGAGUAACAUGAGGAUCACCCAUGUAUCAGUGGGCGUAAUAUGAGAAGGCGGUGGUU | 85.5 nM | 43.5 nM | –
9 | GGUAUGUCAGGAUAUUAAUGGUCAGUAACGGAACAGAGGAGUAAGAAGGGACAUGAGGAUCACCCAUGUAUUCG | 17.1 nM | 16.4 nM | –
10 | GGUUCCGCUAAGGUGAAACAUGAGGAUCACCCAUGUCAAUCUGAGGAUAUUUAUCUCGACGAGGCAAAGAAGGCAGACUCGCGG | 9.53 nM | 14.8 nM | –
11 | GGUUCUUGUUGACGUUUAUACAUGAGGAUCACCCAUGUUGCGCAGGAUAUUUCACAUUGAUAGAGAAAGAAGGGCGAUGUACGU | – | – | apparent Kd [3]: 10.4 nM; apparent Kd [4]: 8.68 nM
12 | GGUUGGUCGCAGGAUACCAGUCCACCCGUGAUACUGCUAAACAUGAGGAUCACCCAUGUCGACCCUUGGCAGCCUGUCCAUGCGU | – | – | apparent Kd (designed as: OFF switch for theophylline, no ligand): 16.3 nM; apparent Kd (ligand present: theophylline, designed as: OFF switch for theophylline): 124 nM
13 | GUACAGGAAGGAUAUACCAGGUAAGUUAAGUUUUCACAUUGACAUGAGGAUCACCCAUGUAGAAGGUCCCUAUA | 36.7 nM | 31.7 nM | –
14 | GUACCACAGUCGGCCGCCACUAAGUUGUAUUCCAGCAGGACGAAACAUGAGGAUCACCCAUGUCCUAGGACCGGGACUUCCGUCG | – | – | apparent Kd [9]: 21.2 nM; apparent Kd [10]: 21.6 nM
15 | GUACUGUACAAGAAGGUUGAUUUGCAUCAAGAUCCGAUUUACAUGAGGAUCACCCAUGUUUUAUCAAAGGAUAUUGGUACAACG | 11 nM | 66.8 nM | –
16 | GUAUGCCACAGGGACAUGAGGAUCACCCAUGUAAAUACGGAUAGAAGGCGACGAGCGUAGCUCUUCGAGGAUAUAUGCUUUUUG | 31.5 nM | 34.2 nM | –
17 | GUAUUACAUGAGGAUCACCCAUGUGCGCCGCGUCAAGGAUAUGUAUCGUACGUGUAGUAAACAGAAGGUGACGGAU | – | – | apparent Kd [3]: 170 nM; apparent Kd [4]: 71.2 nM
18 | GUCAUGUCAGGAUAUCGUUCGGAGUGCGAUUCCCUCUGCCGCGAGAAGGGACAUGAGGAUCACCCAUGUUCGAA | 16.8 nM | 43.7 nM | –
19 | GUCUCAGACCGAGAUACCAGCUGGGUUUCCCACAUGAGGAUCACCCAUGUAUUCAGAUUAAGCCCUUGGCAGCUCAUCUAGGUCC | – | – | apparent Kd [7]: 15.8 nM; apparent Kd [8]: 20.9 nM
20 | GUGUCGCGUACAGGAUAUGCUUAGGCGCUGCCCUCACAUGAGGAUCACCCAUGUAGUUUCCGCAGGCAGAAGGGUACUGACGUC | 9.67 nM | 16.2 nM | –
21 | GUUUCACAUGAGGAUCACCCAUGUCAAUGCACUGUAGGAUAUGGUUGGUUUCCGCAGCGGCCAGAAGGACAAAUAU | – | – | apparent Kd [3]: 51.2 nM; apparent Kd [4]: 33.5 nM
22 | UAAAACGGAUCAGGAUAUGUGAAACUGAGUGCGUGAACACUCGCCUACAUGAGGAUCACCCAUGUACAGAAGGGAACUACUACA | – | – | apparent Kd [3]: 16.4 nM; apparent Kd [4]: 13.9 nM
23 | UAAUAGAUUACGGCCGCCACUGAAGUGGACUUUAUGAGCAGGAUUCACAUGAGGAUCACCCAUGUCAGGACCGGGUACGUCCAUA | – | – | apparent Kd [1]: 39.2 nM; apparent Kd [2]: 45.4 nM
24 | UACAUUCGUCAGGAUAUCCAUCAGCCAGGCCUCGGAGAAGGGACUACAUGAGGAUCACCCAUGUGUAACCUCGU | 40.4 nM | 88.8 nM | –
25 | UACCAUAGACCAGUUAGCGACACAUGAGGAUCACCCAUGUAGAGAAGGUGCUCUAUCUUAAGACGCAAGGAUAUCUGCAUUAUA | 20.3 nM | 21.9 nM | –
26 | UACCCUCGAGGAUAUUAGCUAGCGAACAUGAGGAUCACCCAUGUGCAUCUUCCCAGCCGUUAAGAAGGCGAUUACC | 93.1 nM | 79.2 nM | –
27 | UACCGACAUGAGGAUCACCCAUGUACUGCGCUUGGAGGAUAUCGGCUUGAUUUUGCGCGUCGAGAAGGCCAACCUA | – | – | apparent Kd [3]: 12.2 nM; apparent Kd [4]: 10.2 nM

Row | Sequence | apparent Kd [5] | apparent Kd [6] | further results
28 | UACCGCUACAUAGGAUAUGGAGGAUGUAUGAAACACAUGAGGAUCACCCAUGUCAUCUGCACACGCCAGAAGGAUGGAAGAAAA | – | – | apparent Kd [3]: 13.4 nM; apparent Kd [4]: 7.13 nM
29 | UACCGGGCGAUAGGAUAUAUCAGUUACUUCACAUGAGGAUCACCCAUGUUACCCGUGGAAAGUUGAUAGAAGGAUCCAGCUCCA | 44.8 nM | 41.2 nM | –
30 | UAGGACAUCCAGAAGGUAACCCAAUGAUAUAACACAUGAGGAUCACCCAUGUUGAAUCAGAGACUUAAGGAUAUGGUUGAUCUU | – | – | apparent Kd [3]: 23.1 nM; apparent Kd [4]: 13.5 nM
31 | UAGUAACAUGAGGAUCACCCAUGUCAGGAUAUGAGGUCUACGGCAUAAGCGAAUCGGGUCAGAAGGGACAUAAC | 20.4 nM | 16.9 nM | –
32 | UAGUUGCAUACAUGAGGAUCACCCAUGUUUUAAUGGGUAACUAGAAGGUGUUGACGUUGGCUAAACAAGGAUAUAGUUCGUGCU | 43.3 nM | 46.5 nM | –
33 | UAUAAACAGCCUGGUUACUCGUCGCGCUUGCGAGGACCGGUACGGCCGCCACUCGACCCAUCACAUGAGGAUCACCCAUGUCCCA | – | – | apparent Kd [1]: 31.7 nM
34 | UCGAGUACGGUGAGGAUAUCAUGAGGAUUACUACAAGAGAAGGCACAUGAGGAUCACCCAUGUGGCGACCAUUC | 6.28 nM | 6.32 nM | –
35 | UCGCUGUAAGAGAAGGGCUCUGCAUGAGCACAUGAGGAUCACCCAUGUAAGAUCCUAAAGUACGAGCAGGAUAUCUCCGAGUGG | 106 nM | 77.3 nM | –
36 | UCGUUGGCACAGAAGGGACUCUCGAAGCAUGUGUCAGGAUAUGUGCGCUACAUGAGGAUCACCCAUGUCAAGACCUGGUUAGCA | 29.4 nM | 18.8 nM | –
37 | UCUCACAUGAGGAUCACCCAUGUGUGCGGUCGAGGACCGGUACGGCCGCCACUCGAAUCCUUCCGCGAGAAGAUUGUACGACGGC | – | – | apparent Kd [9]: 76.2 nM; apparent Kd [10]: 65.2 nM
38 | UCUGGUAUGACGGCCGCCACUAGAUCGUGAGAAGCCUGCAUACAUGAGGAUCACCCAUGUCUCACUAGGACCGGGUCAUUCCAAU | – | – | apparent Kd [9]: 66.1 nM; apparent Kd [10]: 22.3 nM
39 | UCUUUAAGCACAGGAUAUUGGUACAUGAGGAUCACCCAUGUGGAUCGUACUACCUCUCCACCGGACAAGAAGGGUGCGCCUACG | – | – | apparent Kd [3]: 172 nM; apparent Kd [4]: 125 nM
40 | UGAUGAUGACAGGAUAUUAGCGUAAUGAAACUUUAAGAAGGGUCGACAUGAGGAUCACCCAUGUAUGAUCUCGA | 5.5 nM | 5.38 nM | –
41 | UGCUUAAGACAGAAGGGCGUUCCGGAUGGUACCGCAGGAUAUGUCAACAUGAGGAUCACCCAUGUUACUAGCUAUGUUUCAAUU | – | – | apparent Kd [3]: 9.97 nM; apparent Kd [4]: 6.09 nM
42 | UGGGAGUGAGGAUAUGUAUAUCUCAGGGCCGAGGAGAUGAAACAGAAGGCACAUGAGGAUCACCCAUGUUAUGA | 25.3 nM | 29.9 nM | –
43 | UGUAACACAGGAUAUACAUAGGCCAGCCACUGACUCAGGUCACAUGAGGAUCACCCAUGUAGAAGGGUGCUGAA | 116 nM | 84.1 nM | –
44 | UGUGCCUAGUAGAAGGCGCCGACUCGCUCACGGCGAGGAUAUACUACUCAGGGCACAUGAGGAUCACCCAUGUGUGAUUCGUAA | 103 nM | 23.1 nM | –
45 | UUAAUCGUGCAUGAUACCAGUAUCCGUAGAUACAUGAGGAUCACCCAUGUCUGGUUGGAAUACCCUUGGCAGCAUGGGUUGAGGA | – | – | apparent Kd [7]: 242 nM; apparent Kd [8]: 249 nM
46 | UUAGACCUGCGAGGAUAUUCCAGACUAACUGAGGAAGAAGGCGCUAGAACAUGAGGAUCACCCAUGUAACAGGGAACACUUCGU | 9.82 nM | 26.3 nM | –
47 | UUAUACGCGAAAGGAUAUCUGAGAGUGGGAUCGUGGACAUGAGGAUCACCCAUGUGGAGAGAGGGAGAGAAGGUUCGGGUAUUC | 31.7 nM | 29.5 nM | –
48 | UUCAUUCGAACCAAGGAUAUGUGAUAAGUUACAUGAGGAUCACCCAUGUAUCAGUACAUCAACAGACAGAAGGUGGUGCAUAGUCA | – | – | apparent Kd [3]: 7.14 nM; apparent Kd [4]: 6.57 nM
49 | UUCCUCAGCAGGGUAACAUGAGGAUCACCCAUGUCGGAGAGCGAGGAUAUCUCGUGAAGCUCAUAAGAGAAGGCGCACAACUAG | 18.2 nM | 17.2 nM | –
50 | UUCGGCCUUUAGAAGGAUUGUAUACAUGAGGAUCACCCAUGUUGGUGAUACAGAUAUAUUCGGCAAUAGGAUAUAAGCAGGUGA | 826 nM | 598 nM | –
51 | UUGUAACAUGAGGAUCACCCAUGUAUGAACUAACAAGGAUAUGCGUGAGUCAGAUAAGACGCAGAAGGUGUCAGAU | – | – | apparent Kd [3]: 10.3 nM; apparent Kd [4]: 7.55 nM
52 | UUGUGUACUCGAGGAUAUAAUGGACUACAUGAGGAUCACCCAUGUAUACGCCCACAGAGCGUCUUUUAGAAGGCGACGCAUCAU | – | – | apparent Kd [3]: 8.4 nM; apparent Kd [4]: 7.85 nM
53 | UUUAUGUCAGGAUAUCCAACACUAUGGGAAAGUAAAUAUAGGGAGAAGGGACAUGAGGAUCACCCAUGUCAACA | 8.12 nM | 8.59 nM | –
